Source: ChEMBL document CHEMBL2407008, “Synthesis and biological evaluation of a new series of highly functionalized 7'-homo-anhydrovinblastine derivatives” (J Med Chem, 2013)
pIC50: −log10 of the molar value. Activity calls are given as the source filed them. The calls are words filed in the database; no cut-off is given here.

Columns and labels:
[1] = test system: HUVEC; experiment: Cytotoxicity against HUVEC after 72 hrs by resazurin assay; type: cell-based; conditions: Homo sapiens
Outline: (§1)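 Cells were seeded at 2.5 × 10^3/well, cultured 24 h, then given compound in DMSO (<0.1%) at several concentrations for 72 h. Media: RPMI 1640/10% FCS for K562 and HCT116; DMEM/10% FCS for U87-MG; EGM2 with growth factors and 2% FCS for HUVEC. Resazurin was added for 1.5 h and fluorescence read (ex 560/em 590 nm). IC50 is the 50% fluorescence drop versus untreated cells. Run in triplicate.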

[2] = Cytotoxicity against human U87MG cells after 72 hrs by resazurin assay; type: functional, cell-based, U-87MG ATCC; conditions: U-87 MG; outline: as §1
[3] = test system: K562; experiment: Cytotoxicity against human K562 cells after 72 hrs by resazurin assay; type: functional, cell-based; conditions: K562, 72 h; outline: as §1
[4] = test system: HCT-116; experiment: Cytotoxicity against human HCT116 cells after 72 hrs by resazurin assay; type: functional, cell-based; conditions: HCT-116, 72 h; outline: as §1
[5] = Inhibition of sheep brain tubulin polymerization by UV spectrophotometric analysis; design: species or system Ovis aries
Outline: (§2)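 Sheep brain tubulin was mixed with compound in DMSO at 0 °C, then warmed to 37 °C. Assembly was followed as optical density at 350 nm. Maximum assembly rate was compared with a drug-free sample, and IC50 was derived from several concentrations. Vinorelbine IC50 was measured the same day on the same tubulin preparation.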

[6] = Cell cycle arrest in human U87MG cells assessed as accumulation at G2/M phase at >50 nM after 24 hrs by propidium iodide staining-based flow cytometric analysis; type: functional; conditions: U-87MG ATCC
Outline: (§3)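 U87-MG glioblastoma cells grown in DMEM with 10% FCS and L-glutamine, 37 °C, 5% CO2. Exponentially growing cells were treated for 24 h at two concentrations, or with DMSO. Cells were harvested, dissociated, PBS-washed, fixed in cold 70% ethanol and kept at −20 °C overnight. Staining used propidium iodide with RNase for 30 min, followed by flow-cytometric cell-cycle profiling.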

[7] = test system: K562; experiment: Cell cycle arrest in human K562 cells assessed as accumulation at G2/M phase at >50 nM after 24 hrs by propidium iodide staining-based flow cytometric analysis; type: functional
Outline: (§4)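 K562 cells grown in RPMI 1640 with 10% FCS and 1% glutamine, 37 °C, 5% CO2. Exponentially growing cells were exposed for 24 h to compound at two concentrations, or to DMSO. Cells were then harvested, PBS-washed, fixed in cold 70% ethanol (30 min, +4 °C) and held at −20 °C overnight. DNA was stained with propidium iodide plus RNase for 30 min, and the profile was read by flow cytometry.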

[8] = Cell cycle arrest in human U87MG cells assessed as accumulation at G2/M phase at 50 nM after 24 hrs by propidium iodide staining-based flow cytometric analysis; type: functional; conditions: U-87MG ATCC; outline: as §3
[9] = test system: K562; experiment: Cell cycle arrest in human K562 cells assessed as accumulation at G2/M phase at 50 nM after 24 hrs by propidium iodide staining-based flow cytometric analysis; type: functional; outline: as §4
[10] = organism: Ovis aries; experiment: Ratio of compound IC50 to vinorelbine IC50 for sheep brain tubulin polymerization; outline: as §2
[11] = Cell cycle arrest in human U87MG cells assessed as accumulation at G2/M phase at >5 nM after 24 hrs by propidium iodide staining-based flow cytometric analysis; type: functional; conditions: U-87MG ATCC; outline: as §3
[12] = test system: K562; experiment: Cell cycle arrest in human K562 cells assessed as accumulation at G2/M phase at >10 nM after 24 hrs by propidium iodide staining-based flow cytometric analysis; type: functional; outline: as §4
[13] = Cell cycle arrest in human U87MG cells assessed as accumulation at G2/M phase at 5 nM after 24 hrs by propidium iodide staining-based flow cytometric analysis; type: functional; conditions: U-87MG ATCC; outline: as §3
[14] = test system: K562; experiment: Cell cycle arrest in human K562 cells assessed as accumulation at G2/M phase at 10 nM after 24 hrs by propidium iodide staining-based flow cytometric analysis; type: functional; outline: as §4

Row | Compound | pIC50 [5] | pIC50 [1] | pIC50 [2] | pIC50 [3] | pIC50 [4] | other results
1 | CCC1=C[C@@H]2CN(C1)/C(C(=O)NC(C)(C)C)=C(/C(=O)OC)Cc1c([nH]c3ccccc13)[C@@](C(=O)OC)(c1cc3c(cc1OC)N(C)[C@H]1[C@@](O)(C(=O)OC)[C@H](OC(C)=O)[C@]4(CC)C=CCN5CC[C@]31[C@@H]54)C2 | 4.98 | 7.60 | 7.60 | 7.30 | 7.22 | –
2 | CCC1=C[C@@H]2CN(C1)[C@H](C(=O)NCc1ccccc1)[C@H](C(=O)OC)Cc1c([nH]c3ccccc13)[C@@](C(=O)OC)(c1cc3c(cc1OC)N(C)[C@H]1[C@@](O)(C(=O)OC)[C@H](OC(C)=O)[C@]4(CC)C=CCN5CC[C@]31[C@@H]54)C2 | 5.57 | 7.22 | 7.15 | 7.12 | 6.70 | –
3 | CCOC(=O)[C@@H]1Cc2c([nH]c3ccccc23)[C@@](C(=O)OC)(c2cc3c(cc2OC)N(C)[C@H]2[C@@](O)(C(=O)OC)[C@H](OC(C)=O)[C@]4(CC)C=CCN5CC[C@]32[C@@H]54)C[C@@H]2C=C(CC)CN(C2)C1 | < 4.00 | – | – | – | – | –
4 | CCC1=C[C@@H]2CN(C1)C[C@H](C(=O)OCc1ccccc1)Cc1c([nH]c3ccccc13)[C@@](C(=O)OC)(c1cc3c(cc1OC)N(C)[C@H]1[C@@](O)(C(=O)OC)[C@H](OC(C)=O)[C@]4(CC)C=CCN5CC[C@]31[C@@H]54)C2 | < 4.00 | – | – | – | – | –
5 | CCOC(=O)/C1=C/N2CC(CC)=C[C@H](C2)C[C@](C(=O)OC)(c2cc3c(cc2OC)N(C)[C@H]2[C@@](O)(C(=O)OC)[C@H](OC(C)=O)[C@]4(CC)C=CCN5CC[C@]32[C@@H]54)c2[nH]c3ccccc3c2C1 | < 4.00 | – | – | – | – | –
6 | C=CCNC(=O)[C@@H]1[C@H](C(=O)OC)Cc2c([nH]c3ccccc23)[C@@](C(=O)OC)(c2cc3c(cc2OC)N(C)[C@H]2[C@@](O)(C(=O)OC)[C@H](OC(C)=O)[C@]4(CC)C=CCN5CC[C@]32[C@@H]54)C[C@@H]2C=C(CC)CN1C2 | 5.31 | 7.60 | 8.00 | 7.30 | 7.35 | –
7 | CCC1=C[C@@H]2CN(C1)[C@H](C(=O)OC)[C@H](C(=O)OC)Cc1c([nH]c3ccccc13)[C@@](C(=O)OC)(c1cc3c(cc1OC)N(C)[C@H]1[C@@](O)(C(=O)OC)[C@H](OC(C)=O)[C@]4(CC)C=CCN5CC[C@]31[C@@H]54)C2 | 5.07 | 8.60 | 8.82 | 8.30 | 8.22 | Activity [11]: Active; Activity [12]: Active; Activity [13]: Active; Activity [14]: Active
8 | CCC1=C[C@@H]2CN(/C=C(/C(=O)OCc3ccccc3)Cc3c([nH]c4ccccc34)[C@@](C(=O)OC)(c3cc4c(cc3OC)N(C)[C@H]3[C@@](O)(C(=O)OC)[C@H](OC(C)=O)[C@]5(CC)C=CCN6CC[C@]43[C@@H]65)C2)C1 | < 4.00 | – | – | – | – | –
9 | C=CCNC(=O)/C1=C(\C(=O)OC)Cc2c([nH]c3ccccc23)[C@@](C(=O)OC)(c2cc3c(cc2OC)N(C)[C@H]2[C@@](O)(C(=O)OC)[C@H](OC(C)=O)[C@]4(CC)C=CCN5CC[C@]32[C@@H]54)C[C@@H]2C=C(CC)CN1C2 | 5.43 | 5.70 | 5.52 | 6.00 | 5.74 | –
10 | CCC1=C[C@@H]2CN(C1)/C(C(=O)NCc1ccccc1)=C(/C(=O)OC)Cc1c([nH]c3ccccc13)[C@@](C(=O)OC)(c1cc3c(cc1OC)N(C)[C@H]1[C@@](O)(C(=O)OC)[C@H](OC(C)=O)[C@]4(CC)C=CCN5CC[C@]31[C@@H]54)C2 | 4.98 | 7.40 | 8.00 | 7.10 | 6.60 | –
11 | CCC1=C[C@@H]2CN(/C=C(/C(=O)OC)Cc3c([nH]c4ccccc34)[C@@](C(=O)OC)(c3cc4c(cc3OC)N(C)[C@H]3[C@@](O)(C(=O)OC)[C@H](OC(C)=O)[C@]5(CC)C=CCN6CC[C@]43[C@@H]65)C2)C1 | 4.74 | 6.60 | 6.15 | 6.30 | 6.30 | –
12 | CCC1=C[C@@H]2CN(C1)/C(C(=O)OC)=C(/C(=O)OC)Cc1c([nH]c3ccccc13)[C@@](C(=O)OC)(c1cc3c(cc1OC)N(C)[C@H]1[C@@](O)(C(=O)OC)[C@H](OC(C)=O)[C@]4(CC)C=CCN5CC[C@]31[C@@H]54)C2 | 5.22 | 7.00 | 6.15 | 6.00 | 6.30 | –

Now those with a higher pIC50 [5], led by results:

Row | pIC50 [5] | Compound | pIC50 [1] | pIC50 [2] | pIC50 [3] | pIC50 [4] | other results
13 | 5.60 | CCC1=C[C@@H]2CN(C1)C[C@H](C(=O)OC)Cc1c([nH]c3ccccc13)[C@@](C(=O)OC)(c1cc3c(cc1OC)N(C)[C@H]1[C@@](O)(C(=O)OC)[C@H](OC(C)=O)[C@]4(CC)C=CCN5CC[C@]31[C@@H]54)C2 | 8.10 | 8.15 | 7.82 | 7.74 | Activity [6]: Active; Activity [7]: Active; Activity [8]: Active; Activity [9]: Active
14 | 6.15 | CCC1=C[C@@H]2CN(C1)Cc1c([nH]c3ccccc13)[C@@](C(=O)OC)(c1cc3c(cc1OC)N(C)[C@H]1[C@@](O)(C(=O)OC)[C@H](OC(C)=O)[C@]4(CC)C=CCN5CC[C@]31[C@@H]54)C2 [VINORELBINE] | 8.70 | 8.70 | 7.70 | 7.46 | –
15 | 5.96 | CCC1=C[C@@H]2CN(C1)[C@H](C(=O)NC(C)(C)C)[C@H](C(=O)OC)Cc1c([nH]c3ccccc13)[C@@](C(=O)OC)(c1cc3c(cc1OC)N(C)[C@H]1[C@@](O)(C(=O)OC)[C@H](OC(C)=O)[C@]4(CC)C=CCN5CC[C@]31[C@@H]54)C2 | 7.15 | 7.10 | 6.60 | 6.52 | Ratio IC50 [10]: 1.7
16 | 5.80 | CCC1=C[C@@H]2CN(C1)/C(C(=O)NC(C)C)=C(/C(=O)OC)Cc1c([nH]c3ccccc13)[C@@](C(=O)OC)(c1cc3c(cc1OC)N(C)[C@H]1[C@@](O)(C(=O)OC)[C@H](OC(C)=O)[C@]4(CC)C=CCN5CC[C@]31[C@@H]54)C2 | 6.15 | 6.46 | 5.82 | 5.60 | Ratio IC50 [10]: 2
17 | 6.30 | CCC1=C[C@@H]2CN(C1)[C@H](C(=O)NC(C)C)[C@H](C(=O)OC)Cc1c([nH]c3ccccc13)[C@@](C(=O)OC)(c1cc3c(cc1OC)N(C)[C@H]1[C@@](O)(C(=O)OC)[C@H](OC(C)=O)[C@]4(CC)C=CCN5CC[C@]31[C@@H]54)C2 | 6.82 | 7.70 | 7.22 | 7.00 | Ratio IC50 [10]: 0.6
18 | 5.68 | CC[C@]1(O)C[C@@H]2CN(CCc3c([nH]c4ccccc34)[C@@](C(=O)OC)(c3cc4c(cc3OC)N(C)[C@H]3[C@@](O)(C(=O)OC)[C@H](OC(C)=O)[C@]5(CC)C=CCN6CC[C@]43[C@@H]65)C2)C1 [VINBLASTINE] | 9.10 | 9.00 | 8.15 | 8.46 | –
